Measured values from PubChem BioAssay.
Calls of active or inactive are those of the source. Rule as the data show it, unless noted: active = inhibition above about 30%; inactive = the rest.

Key:
[1] = Her2 expression decrease, cell viability multiplex – SKBR3 breast tumor cells, AlphaScreen, ATP viability, primary screen (AID 461;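 active = Her2 level under about 52% in both replicate screens, with viability over 70% of control, limit read from the data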;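 as to Her2 level: lower value means less Her2 protein in the cells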;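 as to viability: percent of carrier control wells set as 100% viability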); details: SKBR3 Her2 protein level, 18-24 h, measured here: SKBR3 viability, ATP luminescence, at 10 µM
[2] = molecular target: Receptor tyrosine-protein kinase erbB-2 (Homo sapiens) (UniProt P04626); test: as above; details: 18-24 h, at 10 µM, stronger effect = lower value
Sequence of Receptor tyrosine-protein kinase erbB-2 (Homo sapiens) (P04626 whole entry, looked up): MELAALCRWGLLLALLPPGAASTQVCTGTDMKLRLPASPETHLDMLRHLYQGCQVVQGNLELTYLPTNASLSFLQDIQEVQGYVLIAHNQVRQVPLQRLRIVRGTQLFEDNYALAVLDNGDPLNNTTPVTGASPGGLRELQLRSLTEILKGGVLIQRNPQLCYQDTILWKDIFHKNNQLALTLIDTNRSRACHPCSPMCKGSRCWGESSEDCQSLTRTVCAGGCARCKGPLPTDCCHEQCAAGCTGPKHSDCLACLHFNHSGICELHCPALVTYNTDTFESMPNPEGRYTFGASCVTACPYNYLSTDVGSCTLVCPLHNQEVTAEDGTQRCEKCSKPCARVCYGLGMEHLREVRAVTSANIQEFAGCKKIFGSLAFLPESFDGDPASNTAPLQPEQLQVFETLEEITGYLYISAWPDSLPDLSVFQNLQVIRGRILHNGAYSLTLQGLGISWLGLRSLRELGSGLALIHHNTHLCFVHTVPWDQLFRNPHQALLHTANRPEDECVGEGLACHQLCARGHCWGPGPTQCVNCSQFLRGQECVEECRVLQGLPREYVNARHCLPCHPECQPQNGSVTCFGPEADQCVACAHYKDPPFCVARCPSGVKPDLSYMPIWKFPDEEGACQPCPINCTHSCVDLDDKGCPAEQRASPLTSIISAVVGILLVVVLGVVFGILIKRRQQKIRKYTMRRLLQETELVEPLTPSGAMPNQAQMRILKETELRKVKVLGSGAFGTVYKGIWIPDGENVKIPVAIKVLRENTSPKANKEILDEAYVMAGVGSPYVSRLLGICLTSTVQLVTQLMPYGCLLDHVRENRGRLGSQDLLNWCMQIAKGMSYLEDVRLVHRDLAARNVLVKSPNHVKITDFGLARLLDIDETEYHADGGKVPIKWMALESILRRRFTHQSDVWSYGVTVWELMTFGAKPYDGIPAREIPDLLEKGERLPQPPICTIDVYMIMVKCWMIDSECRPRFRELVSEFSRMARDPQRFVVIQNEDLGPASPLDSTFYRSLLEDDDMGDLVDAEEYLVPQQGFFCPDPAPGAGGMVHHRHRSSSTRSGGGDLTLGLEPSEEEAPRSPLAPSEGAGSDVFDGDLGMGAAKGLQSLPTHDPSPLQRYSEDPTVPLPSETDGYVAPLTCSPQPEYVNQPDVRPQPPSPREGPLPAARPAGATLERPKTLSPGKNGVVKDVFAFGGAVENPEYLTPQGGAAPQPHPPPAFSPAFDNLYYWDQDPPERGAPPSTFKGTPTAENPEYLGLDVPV

[3] = reduced viability of SK-BR-3 breast cancer cells – cell-based, 24 h, human, pilot screen (AID 572;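 active = viability at or below 10% of carrier control in both of two separate runs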;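 also: compound exposure lasted between 18 and 24 h rather than exactly 24 h; 100% = carrier-treated control wells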); details: SK-BR-3 viability, CellTiter-Glo luminescence, at 10 µM, stronger effect = lower value
[4] = HUVEC growth inhibition – cell-based, human, primary screen (AID 575;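 active = viability at or below 30% in both replicate assays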;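 also: 100% = median of untreated cell wells with 0.1% DMSO on each plate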); details: HUVEC proliferation, CellTiter-Glo luminescence, 72 h; at 10 µM; stronger effect = lower value
Procedure, shortened: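 Test system – primary HUVEC, no more than 12 passages · Dosing – one dose, 10 µM final, 0.1% DMSO · Times – 72 h treatment at 37 °C · Measured by – ATP-based CellTiter-Glo luminescent read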

[5] = H69AR cell proliferation blockers – human, duplicate replicates, primary screen (AID 580;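 active = viability at or under a set limit in both replicates, limit being median viability minus 3 SD, cut at about 48% in these data, passing the limit was not always enough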;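 also: 100% = mean luminescence of untreated wells and 0% = no signal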); details: H69AR lung tumor cells viability, ATP luminescence, 72 h; at 10 µM; stronger effect = lower value
[6] = MRP1 drug-resistance reversers in H69AR cells – cell-based, doxorubicin co-treatment, pilot screen (AID 601;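 active = viability loss from added drug above about 55%, and viability with drug at most 40%, in both replicates, limit read from the data, passing the limit was not always enough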); details: CellTiter-Glo, 72 h, at 10 µM; for differential viability (reversal): stronger effect = higher value
[7] = yeast transport mutant growth inhibition pilot in 384-well plates, post-Golgi transport modulator project (AID 636; in the data active = inhibition above about 31%); details: absorbance 615 nm, about 18 h, stronger effect = higher value
[8] = growth suppression of yeast trafficking mutant, preliminary HTS, modulators of trafficking downstream of Golgi apparatus project, 1536-format plate, OD 615 nm (AID 637); details: yeast transport mutant growth, absorbance 615 nm, 18 h; stronger effect = higher value
[9] = H69AR cells + 2 uM doxorubicin, measured here: viability with 2 uM doxorubicin, stronger effect = lower value
[10] = H69AR cells, compound alone cytotoxicity

Row | SMILES | viability [1] | Her2 level [2] | viability [3] | viability [4] | viability [5] | differential viability (reversal) ([6]; H69AR cells + 2 uM doxorubicin) | viability [6, 9] | viability [6, 10] | inhibition [7] | inhibition [8]
1 | Cn1c(SCC(=O)c2ccc(-c3ccccc3)cc2)nnc1-c1ccco1 | 120% | 93.5% (inactive) | 120% (inactive) | 93.7% (inactive) | 88.1% (inactive) | -2.98% (inactive) | 91.1% | 88.1% | -5.6% (inactive) | 9.68% (inactive)
2 | CC(=O)Nc1cccc(NC(=O)C2CCCN2C(=O)Nc2ccc(C)cc2)c1 (stereo not given) | 89% | 93.5% (inactive) | 89% (inactive) | 99.9% (inactive) | 100% (inactive) | 10.7% (inactive) | 89.7% | 100% | -0.68% (inactive) | -6.89% (inactive)
3 | COc1cccc(CN=CC2=C(O)CC(C)(C)CC2=O)c1OC | 106% | 114% (inactive) | 106% (inactive) | 101% (inactive) | 100% (inactive) | -0.91% (inactive) | 101% | 100% | -1.69% (inactive) | -7.54% (inactive)
4 | CCOCCCNC(=O)c1cc2sc(Cl)cc2n1CC | 89% | 88% (inactive) | 89% (inactive) | 60% (inactive) | 28.5% (active) | -44% (inactive) | 72.5% | 28.5% | -8.36% (inactive) | -0.95% (inactive)
5 | CC(C)(C)n1nnnc1C(c1cccs1)N1CCN(Cc2ccccc2)CC1 (stereo not given) | 90% | 98.5% (inactive) | 90% (inactive) | 86% (inactive) | 84.3% (inactive) | 0.73% (inactive) | 83.6% | 84.3% | -4.16% (inactive) | -2.86% (inactive)
6 | COc1cccc2cc(C(=O)N3CCc4ccccc43)c(=O)oc12 | 92% | 74% (inactive) | 92% (inactive) | 95.2% (inactive) | 94.2% (inactive) | 4.2% (inactive) | 90% | 94.2% | -3.03% (inactive) | 0.63% (inactive)
7 | O=C(Nc1cccc2c1CCCC2)C1CCN(c2nnnn2-c2ccccc2)CC1 | 92% | 99% (inactive) | 92% (inactive) | 97.7% (inactive) | 89.2% (inactive) | 5.29% (inactive) | 83.9% | 89.2% | -0.13% (inactive) | -6.45% (inactive)
8 | O=S(=O)(c1ccc(S(=O)(=O)N(Cc2ccco2)Cc2ccccc2Cl)cc1)N1CCCC1 | 96% | 74.5% (inactive) | 96% (inactive) | 79% (inactive) | 76.6% (inactive) | 12.4% (inactive) | 64.2% | 76.6% | -5.54% (inactive) | 8.1% (inactive)
9 | Cc1sc2nc(SCc3nc4ccccc4[nH]3)n(Cc3ccco3)c(=O)c2c1C | 96.5% | 92.5% (inactive) | 96.5% (inactive) | 91.7% (inactive) | 84.6% (inactive) | 8.02% (inactive) | 76.6% | 84.6% | -0.13% (inactive) | -1.8% (inactive)
10 | O=C1CC(c2ccsc2)c2cc3c(cc2N1)OCCO3 (stereo not given) | 103% | 98.5% (inactive) | 103% (inactive) | 67.6% (inactive) | 26.9% (active) | -33.3% (inactive) | 60.2% | 26.9% | -2.93% (inactive) | -5.25% (inactive)
11 | COc1cc(CN2CCSCC2)cc(OC)c1OC | 89.5% | 150% (inactive) | 89.5% (inactive) | 88.8% (inactive) | 109% (inactive) | 21% (inactive) | 87.7% | 109% | -0.65% (inactive) | -1.83% (inactive)
12 | CCOC(=O)CN1CC23C=CC(O2)C(C(=O)NCc2ccc(F)cc2)C3C1=O (stereo not given) | 88% | 93.5% (inactive) | 88% (inactive) | 102% (inactive) | 98.9% (inactive) | 12.5% (inactive) | 86.4% | 98.9% | -0.38% (inactive) | -0.17% (inactive)
13 | Cc1cc(C(=O)Cn2cncn2)c(C)n1CCc1ccc(F)cc1 | 64% | 80% (inactive) | 64% (inactive) | 105% (inactive) | 89.2% (inactive) | -5.71% (inactive) | 95% | 89.2% | -5.41% (inactive) | 3.11% (inactive)
14 | CCOC(=O)N1CCN(c2cc3[nH]c(=S)[nH]c3cc2F)CC1 | 112% | 83% (inactive) | 112% (inactive) | 100% (inactive) | 89.7% (inactive) | -6.7% (inactive) | 96.4% | 89.7% | -7.2% (inactive) | -2.58% (inactive)
15 | O=c1c[n+]([O-])c2ccccc2n1OCc1ccccn1 | 94% | 89.5% (inactive) | 94% (inactive) | 94.7% (inactive) | 105% (inactive) | 12.1% (inactive) | 92.7% | 105% | -2.11% (inactive) | -4.29% (inactive)
16 | O=C(CCSc1ccccc1)Nc1ccc(S(=O)(=O)N2CCOCC2)cc1 | 102% | 83.5% (inactive) | 102% (inactive) | 81.2% (inactive) | 104% (inactive) | 12.5% (inactive) | 91.6% | 104% | -9.18% (inactive) | -1.27% (inactive)
17 | COc1ccc(CCNC(=O)c2cc(C(C)C)on2)cc1OC | 95.5% | 101% (inactive) | 95.5% (inactive) | 96.6% (inactive) | 93.2% (inactive) | 9.6% (inactive) | 83.6% | 93.2% | 0.51% (inactive) | -0.67% (inactive)
18 | Cc1c(/C(O)=C2/C(=O)C(=O)N(CCN3CCOCC3)C2c2cccs2)cnn1-c1ccccc1 (stereo not given) | 88% | 114% (inactive) | 88% (inactive) | 116% (inactive) | 96.2% (inactive) | 1.22% (inactive) | 95% | 96.2% | -0.79% (inactive) | 0.16% (inactive)
19 | O=C1c2ccccc2C(Nc2ccc3c(c2)OCCO3)N1Cc1ccco1 (stereo not given) | 106% | 112% (inactive) | 106% (inactive) | 87.7% (inactive) | 80.7% (inactive) | -22.6% (inactive) | 103% | 80.7% | 4.23% (inactive) | -1.5% (inactive)
20 | CCOC(=O)COc1ccc(S(=O)(=O)N2CCc3ccccc3C2)cc1 | 111% | 102% (inactive) | 111% (inactive) | 9.96% (active) | 96.7% (inactive) | 13.7% (inactive) | 83% | 96.7% | -1.97% (inactive) | 0.65% (inactive)
21 | Cc1ccc2cc(C(c3nnnn3CC3CCCO3)N3CCc4ccccc4C3)c(=O)[nH]c2c1 (stereo not given) | 87% | 82% (inactive) | 87% (inactive) | 105% (inactive) | 100% (inactive) | -2.15% (inactive) | 102% | 100% | -3.84% (inactive) | -6.83% (inactive)
22 | O=C(NCc1ccccn1)c1ccc2nc(-c3ccco3)c(-c3ccco3)nc2c1 | 101% | 90.5% (inactive) | 101% (inactive) | 111% (inactive) | 73.8% (inactive) | -5.92% (inactive) | 79.8% | 73.8% | -5.66% (inactive) | 2.13% (inactive)
23 | CCOc1ccc(-c2nc(S(=O)(=O)c3ccccc3)c(NCc3cccnc3)o2)cc1 | 97% | 94% (inactive) | 97% (inactive) | 94.2% (inactive) | 97.6% (inactive) | 6.18% (inactive) | 91.4% | 97.6% | 1.33% (inactive) | -1.13% (inactive)
24 | Cn1c(=O)[nH]c(=O)c2c1nc(N1CCCCCC1)n2CCCSc1nc2ccccc2o1 | 84.5% | 80% (inactive) | 84.5% (inactive) | 66.4% (inactive) | 80.7% (inactive) | 37% (inactive) | 43.7% | 80.7% | -5.68% (inactive) | 3.97% (inactive)
25 | Cc1sc2nc(SCC(=O)N3CCN(CCO)CC3)n(-c3ccccc3)c(=O)c2c1C | 118% | 99% (inactive) | 118% (inactive) | 78.3% (inactive) | 88.1% (inactive) | 0.935% (inactive) | 87.2% | 88.1% | 0.65% (inactive) | -0.16% (inactive)
26 | CC(C)(C)NC(=O)C(c1ccco1)N(C(=O)Cn1nnc(-c2ccc(F)cc2)n1)c1ccccc1 (stereo not given) | 89.5% | 80% (inactive) | 89.5% (inactive) | 101% (inactive) | 102% (inactive) | 3.25% (inactive) | 98.4% | 102% | -0.92% (inactive) | 0% (inactive)
27 | CS(=O)(=O)N(CC(=O)Nc1cccc(F)c1)Cc1ccccc1 | 78.5% | 87.5% (inactive) | 78.5% (inactive) | 87.5% (inactive) | 103% (inactive) | 13.1% (inactive) | 90% | 103% | -3.78% (inactive) | 2.3% (inactive)
28 | Cc1ccc(N(Cc2ccco2)C(=O)c2cccc(S(=O)(=O)N(C)C)c2)cc1 | 97.5% | 104% (inactive) | 97.5% (inactive) | 88.4% (inactive) | 96.7% (inactive) | -2.84% (inactive) | 99.6% | 96.7% | 0.53% (inactive) | -1% (inactive)
